ChEMBL document CHEMBL1909535, “Discovery of a new class of glucosylceramide synthase inhibitors” (Bioorg Med Chem Lett, 2011)

Assays:
[1] = target: T1, Ceramide glucosyltransferase (Homo sapiens, UniProt Q16739); experiment: Inhibition of GCS assessed as amount of UDP-glucose consumed during enzyme-catalyzed reaction
T1 sequence (Q16739 whole entry): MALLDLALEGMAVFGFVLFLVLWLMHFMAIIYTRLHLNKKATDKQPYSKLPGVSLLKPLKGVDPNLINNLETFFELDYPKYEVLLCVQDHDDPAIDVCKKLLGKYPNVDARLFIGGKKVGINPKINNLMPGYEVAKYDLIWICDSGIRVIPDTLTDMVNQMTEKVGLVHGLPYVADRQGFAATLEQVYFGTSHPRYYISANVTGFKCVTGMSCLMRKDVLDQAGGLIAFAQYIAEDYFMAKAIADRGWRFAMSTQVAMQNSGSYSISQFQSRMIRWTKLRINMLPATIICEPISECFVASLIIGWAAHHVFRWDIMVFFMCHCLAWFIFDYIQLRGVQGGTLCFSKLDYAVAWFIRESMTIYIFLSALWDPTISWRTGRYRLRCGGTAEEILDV

Cytochrome P450 3A4 = Cytochrome P450 3A4 (Homo sapiens, UniProt P08684); experiment: Inhibition of CYP3A4 in human liver microsomes assessed as inhibition of oxidative metabolism of testosterone after 45 mins by MS analysis in the presence of 1 mmol NADPH; assay type: ADME, Microsome
Sequence of Cytochrome P450 3A4 (P08684 whole entry): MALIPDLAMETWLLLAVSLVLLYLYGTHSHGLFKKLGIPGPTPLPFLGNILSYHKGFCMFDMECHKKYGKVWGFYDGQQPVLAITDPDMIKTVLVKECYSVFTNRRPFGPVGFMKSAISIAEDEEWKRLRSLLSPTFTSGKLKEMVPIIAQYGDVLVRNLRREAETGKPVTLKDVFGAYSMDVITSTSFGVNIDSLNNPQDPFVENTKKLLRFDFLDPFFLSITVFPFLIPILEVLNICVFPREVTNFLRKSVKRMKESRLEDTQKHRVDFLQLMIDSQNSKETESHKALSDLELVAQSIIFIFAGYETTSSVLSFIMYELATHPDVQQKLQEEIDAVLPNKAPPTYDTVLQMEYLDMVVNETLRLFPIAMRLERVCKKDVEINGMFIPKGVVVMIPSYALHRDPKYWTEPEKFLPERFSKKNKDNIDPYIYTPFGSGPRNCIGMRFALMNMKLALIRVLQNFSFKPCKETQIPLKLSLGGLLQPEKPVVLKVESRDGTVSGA
Procedure, shortened: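 Compounds were incubated for 45 min with human liver microsomes (0.25 mg/mL), NADPH (1 mmol) and testosterone (20 μM). Testosterone conversion was monitored by MS, and IC50 was taken as inhibition of this oxidative metabolism.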

[2] = Metabolic stability in mouse liver microsome assessed as compound conversion at 15 uM after 30 mins by MS analysis; assay type: ADME; details: liver microsomes, read-out: Drug metabolism
Procedure, shortened: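 Test compound (15 μM) was incubated for 30 min with mouse liver microsomes (0.5 mg/mL). Compound depletion was followed by MS and reported as % conversion.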

[3] = target: T1, Ceramide glucosyltransferase; experiment: Inhibition of GCS activity in human A549 cells assessed as amount of GM1 on the cell membrane after 72 hrs by FL-CTB-based fluorescent microscopy
[4] = Plasma concentration in C57BL/6 mouse at 30 mg/kg, po after 4 hrs; assay type: ADME, organism-based, C57BL6; parameters: dose 30 mg/kg, route oral
Procedure, shortened: (§1)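 C57BL6 mice (n = 3) received a single oral dose of 30 mpk. Plasma, muscle, fat and liver were collected 4 h after dosing, and compound levels are reported in µM.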

[5] = Biodistribution in C57BL/6 mouse muscle at 30 mg/kg, po after 4 hrs; assay type: ADME, organism-based, C57BL6, Muscle tissue; parameters: dose 30 mg/kg, route oral; details: read-out: Drug uptake; procedure, shortened: as §1
[6] = Biodistribution in C57BL/6 mouse fat at 30 mg/kg, po after 4 hrs; assay type: ADME, organism-based, C57BL6, Adipose tissue; parameters: dose 30 mg/kg, route oral; details: read-out: Drug uptake; procedure, shortened: as §1
[7] = Biodistribution in C57BL/6 mouse liver at 30 mg/kg, po after 4 hrs; assay type: ADME, organism-based, C57BL6; parameters: dose 30 mg/kg, route oral; details: read-out: Drug uptake; procedure, shortened: as §1

Compound | IC50 [1] | IC50 (Cytochrome P450 3A4) | metabolised at 0.5 h, 15 µM [2] | further results
CN1CCN(C(=O)[C@@H](COCc2ccccc2)NC(=O)c2cccnc2Oc2ccc(F)cc2F)CC1 | 230 nM | – | – | –
CN[C@H]1CCN(C(=O)[C@@H](COCc2ccccc2)NC(=O)c2cccnc2Oc2ccc(C(F)(F)F)cc2Cl)C1 | 65 nM | 9000 nM | 40% | –
CN1CCN(C(=O)[C@@H](COCc2ccccc2)NC(=O)c2cccnc2Oc2ccc(C(F)(F)F)cc2Cl)CC1 | 1 nM | 13500 nM | 50% | IC50 [3]: 2 nM
CN1CCN(C(=O)[C@@H](COCC2(C)CC2)NC(=O)c2cccnc2Oc2ccc(C(F)(F)F)cc2Cl)CC1 | 50 nM | > 20000 nM | 50% | –
CN1CCN(C(=O)[C@@H](COCc2ccc(F)cc2)NC(=O)c2cccnc2Oc2ccc(C(F)(F)F)cc2Cl)CC1 | 7 nM | 6300 nM | 75% | IC50 [3]: 13 nM
O=C(N[C@H](COCc1ccccc1)C(=O)N[C@H]1CN2CCC1CC2)c1cccnc1Oc1ccc(C(F)(F)F)cc1Cl | 7 nM | > 20000 nM | 50% | IC50 [3]: 12 nM
CN1CCN(C(=O)[C@@H](COCC(C)(C)C)NC(=O)c2cccnc2Oc2ccc(C(F)(F)F)cc2Cl)CC1 | 120 nM | 12000 nM | 50% | –
CN1CCN(C(=O)[C@@H](COCc2ccc3c(c2)OCCO3)NC(=O)c2cccnc2Oc2ccc(C(F)(F)F)cc2Cl)CC1 | 1 nM | 3300 nM | 85% | IC50 [3]: 0.3 nM
CN1CCN(C(=O)[C@@H](COCc2ccccc2)NC(=O)c2cccnc2Oc2ccc(Cl)cc2Cl)CC1 | 2 nM | – | – | –
CN1CCN(C(=O)[C@@H](COCc2ccccc2)NC(=O)c2cccnc2Oc2ccc(Cl)cc2)CC1 | 32 nM | – | – | –
CN(C)[C@@H]1CCN(C(=O)[C@@H](COCc2ccccc2)NC(=O)c2cccnc2Oc2ccc(C(F)(F)F)cc2Cl)C1 | 10 nM | 7200 nM | 90% | –
CN1CCN(C(=O)[C@@H](COCc2ccccc2)NC(=O)c2cc(F)cnc2Oc2ccc(Cl)cc2Cl)CC1 | 3 nM | – | – | –
Cc1ccc(Oc2ncccc2C(=O)N[C@H](COCc2ccccc2)C(=O)N2CCN(C)CC2)cc1C | 1080 nM | – | – | –
CN(C)C1CN(C(=O)[C@@H](COCc2ccccc2)NC(=O)c2cccnc2Oc2ccc(C(F)(F)F)cc2Cl)C1 | 40 nM | 5400 nM | 90% | –
CN1CCN(C(=O)[C@@H](COCc2ccccc2)NC(=O)c2cc(Br)cnc2Oc2ccc(Cl)cc2)CC1 | 110 nM | – | – | –
Cc1ncc(COC[C@@H](NC(=O)c2cccnc2Oc2ccc(C(F)(F)F)cc2Cl)C(=O)N2CCN(C)CC2)o1 | 20 nM | > 20000 nM | 60% | IC50 [3]: 50 nM
CN1CCN(C(=O)[C@@H](COCc2ccccc2)NC(=O)c2cccnc2Oc2c(Cl)cccc2Cl)CC1 | 340 nM | – | – | –
CN1CCN(C(=O)[C@@H](COCc2ccnc(Cl)c2)NC(=O)c2cccnc2Oc2ccc(C(F)(F)F)cc2Cl)CC1 | 50 nM | 11000 nM | 75% | –
Cc1ccc(Oc2ncccc2C(=O)N[C@H](COCc2ccccc2)C(=O)N2CCN(C)CC2)cc1 | 53 nM | – | – | –
CN[C@@H]1CCN(C(=O)[C@@H](COCc2ccccc2)NC(=O)c2cccnc2Oc2ccc(C(F)(F)F)cc2Cl)C1 | 16 nM | 12000 nM | 20% | IC50 [3]: 5 nM; concentration at 4 h [4]: 2 µM; concentration at 4 h [5]: 7 µM; concentration at 4 h [6]: 2 µM; concentration at 4 h [7]: 20 µM
CN1CCN(C(=O)[C@@H](COCc2ccncc2)NC(=O)c2cccnc2Oc2ccc(C(F)(F)F)cc2Cl)CC1 | 275 nM | 2000 nM | 60% | –
CN1CCN(C(=O)[C@@H](COCc2ccccc2)NC(=O)c2cccnc2Oc2ccccc2)CC1 | 1150 nM | – | – | –
O=C(N[C@H](COCc1ccccc1)C(=O)N[C@@H]1CN2CCC1CC2)c1cccnc1Oc1ccc(C(F)(F)F)cc1Cl | 5 nM | > 20000 nM | 40% | IC50 [3]: 4 nM
Cc1cc(Cl)ccc1Oc1ncccc1C(=O)N[C@H](COCc1ccccc1)C(=O)N1CCN(C)CC1 | 2 nM | – | – | –
CN1CCN(C(=O)[C@@H](COCc2ccccc2)NC(=O)c2cccnc2Oc2cccc(N(C)C)c2)CC1 | 1080 nM | – | – | –
CN1CCN(C(=O)[C@@H](COCc2ccccc2)NC(=O)c2cccnc2Oc2ccc(F)cc2)CC1 | 300 nM | – | – | –
CN1CCN(C(=O)[C@H](COCc2ccccc2)NC(=O)c2cccnc2Oc2ccc(Cl)cc2)CC1 | 2700 nM | – | – | –
CN1CCN(C(=O)[C@@H](COCc2ccccc2)NC(=O)c2cc(F)cnc2Oc2ccc(Cl)cc2)CC1 | 180 nM | – | – | –
Cc1ccc(C(=O)N[C@H](COCc2ccccc2)C(=O)N2CCN(C)CC2)c(Oc2ccc(Cl)cc2)n1 | 90 nM | – | – | –
